High-throughput results as filed in PubChem BioAssay.
HDAC3 inh: human HDAC3 inhibition | inhibition, % at 8.3 µM | recombinant HDAC3, fluorogenic peptide/trypsin coupled, fluorescence | actives 0.15% (n = 320,000) | O15379; in the data active = inhibition above about 26%, passing the limit was not always enough; inconclusive = no clear call, values can overlap the other calls
Rtt109 Vps75: inhibitors of Candida albicans Rtt109/Vps75 histone acetyltransferase; inhibition, % at 34.9 µM; actives 0.16% (n = 330,000); Q5AAJ8; purified Rtt109/Vps75, ThioGlo CoA-SH fluorescence, 4 h; AID 540336;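 active = inhibition of at least 50% in every replicate; inconclusive = best replicate reaches 50% inhibition but some replicates fall short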
Target sequence (Q5AAJ8 whole entry, looked up): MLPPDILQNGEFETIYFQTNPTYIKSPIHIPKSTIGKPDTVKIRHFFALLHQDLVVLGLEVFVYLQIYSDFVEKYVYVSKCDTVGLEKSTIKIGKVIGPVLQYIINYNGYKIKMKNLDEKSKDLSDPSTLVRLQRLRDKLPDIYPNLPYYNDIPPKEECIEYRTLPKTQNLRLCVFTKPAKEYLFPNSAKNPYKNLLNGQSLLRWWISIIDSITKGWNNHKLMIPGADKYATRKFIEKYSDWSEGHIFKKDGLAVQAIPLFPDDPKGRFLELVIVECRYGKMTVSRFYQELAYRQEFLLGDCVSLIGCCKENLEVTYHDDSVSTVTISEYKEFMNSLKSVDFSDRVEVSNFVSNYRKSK
UCH37 DUB inh: human UCH37 deubiquitinating enzyme inhibition. inhibition, % (test concentration not listed). purified proteasome/UCH37, Ub-AMC cleavage fluorescence. actives 0.33% (n = 330,000). Q9Y5K5;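 active = mean inhibition over replicate wells above about 20%, limit read from the data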;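 note: 0% = compound-free wells with enzyme and 100% = wells lacking proteasome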
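Material: Human UCH37 enzyme supplied as purified proteasome complex | Schedule: 30 min preincubation with enzyme, 25 min cleavage at room temperature | Detection: AMC fluorescence 355/460 nm | Measure: % inhibition of Ub-AMC cleavage fluorescence | Controls: Wells without proteasome as full block, compound-free enzyme plus substrate as uninhibited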
M18AAP inhibitor: blocks P. falciparum M18 aspartyl aminopeptidase. actives 1.2% (n = 290,000). inhibition, % at 7.35 µM. recombinant PfM18AAP, H-Glu-NHMec fluorogenic cleavage;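 active = inhibition above the campaign mean inhibition over all tested compounds plus 3 SD, cut at about 28% in these data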;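 note: 0% = plate median of test compound wells and 100% = 2 mM ZnCl2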
FAS TE block: inhibitors of human fatty acid synthase thioesterase domain | P49327 | recombinant FAS-TE, OMFH fluorogenic substrate, fluorescence endpoint | inhibition, % at 15 µM | actives 0.67% (n = 360,000);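 active = compounds whose normalised, plate-corrected inhibition of enzyme fluorescence in the single-dose primary screen is 50% or more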;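 note: 0% = DMSO with enzyme and 100% = substrate without enzyme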
ALR H2O2 inh: human ALR oxidase inhibition via reduced H2O2 | inhibition, % (concentration not given with the values) | actives 3.8% (n = 290,000) | purified ALR, DTT oxidation, H2O2 HRP-luminol luminescence;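 active = mean replicate inhibition above about 79%, with every replicate also reaching it, limit read from the data; inconclusive = only one of the two criteria met; inactive = mean below limit and not every replicate reaching it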
Target sequence (P55789 whole entry, looked up): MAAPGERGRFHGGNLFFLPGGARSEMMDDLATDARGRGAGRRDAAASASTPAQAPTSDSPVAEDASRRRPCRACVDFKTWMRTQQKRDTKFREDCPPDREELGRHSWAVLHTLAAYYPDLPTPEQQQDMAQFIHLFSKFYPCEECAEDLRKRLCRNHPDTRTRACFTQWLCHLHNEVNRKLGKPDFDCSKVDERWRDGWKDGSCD
An asterisk follows results filed as active; i = inactive; ? = inconclusive; . = no result shown. Sampled rows, rich in hits. Any-hit rate of the full collection: about 4.6%.

SMILES	HDAC3 inh	Rtt109 Vps75	UCH37 DUB inh	M18AAP inhibitor	FAS TE block	ALR H2O2 inh
CC(=O)Nc1cccc(NC(=O)CSc2nc(=O)n(CCCN3CCOCC3)c3c2CCC3)c1	-1	10	3	.	-5	98*
C=CCNc1nnc(SC2CC(=O)N(c3ccc(OC)cc3)C2=O)s1 (stereo unspecified)	-6	126*	2	-13	-6	37
O=C1NCCCC1C(=O)NN=Cc1cccc(Cl)c1 (stereo unspecified)	.	.	4	.	.	.
Cc1noc(NS(=O)(=O)c2ccc(NC(=O)CSc3ncccn3)cc2)c1C	1	-19	4	-1	-4	98*
COc1ccc2c(c1)c(C(=O)NN=Cc1cccs1)c(C)n2C	.	.	6	.	.	.
Cn1cc(C(=O)c2ccc(Cl)cc2Cl)cc1C(=O)NN=C(N)COc1ccccc1	.	.	1	.	.	.
C/C(=C1/SC(=S)N(CCC(=O)O)C1=O)c1ccc(O)cc1	-11	10	4	3	-7	98*
O=C(/C=C/c1ccc(O)cc1)c1c(O)cc(O)cc1O	7	-6	2	.	0	98*
Cc1cccc(NCc2n[nH]c(=S)n2-c2ccccc2)c1	5	0	2	13	4	42
Cc1ccc(C(=O)NCCc2nnc3ccc(SCC(=O)N4CCCCC4)nn23)cc1	-6	-5	-2	-2	-5	89*
COc1ccc(/C=C2/SC(=O)N(NS(=O)(=O)c3ccccc3)C2=S)cc1OC	2	79*	11	14	-2	-7
O=C(Oc1cccc(-n2cnnn2)c1)c1ccco1	32*	-6	5	-13	-1	31
CC(=NNC(=O)c1cnccn1)c1ccc([N+](=O)[O-])cc1	.	.	9	.	.	.
Cc1cc(C)n(CCC(=O)NN=Cc2ccc(O)cc2)n1	.	.	2	.	.	.
CC(=NNC(=O)c1cc(C)oc1C)c1ccc2ccccc2c1	.	.	-2	.	.	.
Fc1ccc(-c2ncc3ccccn23)cc1	-7	-1	-24	-3	-5	.
COc1ccc(C2=NN(c3nc(-c4ccc(CNC(C)=O)cc4)cs3)C(c3ccco3)C2)cc1 (stereo unspecified)	10	4	-49	-2	1	99*
CCc1ccc(/C=N/NC(=O)Cc2cccn2C)cc1	2	-3	.	-2	-2	96*
CCCc1nc(SCC(=O)Nc2ccc(N3CCOCC3)cc2)c2ccccc2n1	3	-1	.	-6	-7	99*
COc1cc(/C=N\NC(=O)c2ccc(Cn3cc(Br)c([N+](=O)[O-])n3)o2)cc(OC)c1O	5	2	.	19	-10	100*
COc1ccccc1C=NNC(=O)CN(C1=NS(=O)(=O)c2ccccc21)c1ccccc1	.	.	-1	.	.	.
O=C(O)CCc1ccc(-c2cccs2)n1NC(=O)c1ccc(Cl)cc1	-5	5	3	-3	-1	98*
Cc1noc(NS(=O)(=O)c2ccc(NC(=O)CSc3nc4ccccc4s3)cc2)c1C	5	9	5	-11	-3	99*
COc1ccc(CC(=O)NC(=S)NNC(=O)COc2c(C)cccc2C)cc1	2	-5	1	47*	-2	3
CCOC(=O)c1c(N2CCN(c3ccccc3)CC2)cc(C)nc1C	-1	-3	2	5	0	97*
SMILES	HDAC3 inh	Rtt109 Vps75	UCH37 DUB inh	M18AAP inhibitor	FAS TE block	ALR H2O2 inh
Cc1cc(C(=O)NN=Cc2ccc(OC(=O)c3ccccc3Br)cc2)n[nH]1	.	.	0	.	.	.
COc1ccc(C(C)=NNC(=O)c2ccc(NS(=O)(=O)c3cccs3)cc2)cc1	.	.	4	.	.	.
O=C(Nc1ccc2nc(-c3ccco3)c(-c3ccco3)nc2c1)NC1CC1	.	-58	.	29*	-7	.
Cc1c(C(=O)c2ccc(F)cc2F)c2ccccn2c1CCC#N	9	5	.	30*	-2	.
COc1ccc(C(=O)/C=C/c2ccc3c(c2)OCCO3)cc1	3	47	3	2	12	95*
COc1ccc(CNC(=O)CSc2nc3ccc(N)cc3s2)cc1	3	1	6	2	-5	98*
Fc1cnc(Cl)nc1N1CCN(c2ccccc2)CC1	-5	-10	6	-3	5	99*
CN1/C(=C/C=N/n2cnnc2)C(C)(C)c2ccccc21	4	13	.	27	-12	94*
CC(=O)n1cc(C=NNC(=O)c2ccc([N+](=O)[O-])cc2)c2ccccc21	.	.	8	.	.	.
Cc1nn(CC(=O)N2CCC(N3CCCCC3)CC2)c(=O)c2c1sc1ccccc12	-7	18	2	1	-6	-2
O=C(CSc1n[nH]c(=O)n1C1CC1)N1N=C(c2ccc(Cl)cc2)CC1c1ccco1 (stereo unspecified)	3	-4	1	5	2	.
CC(=NO)C1(C)N(O)C(C)(C)C(c2ccc(Br)cc2)=[N+]1[O-] (stereo unspecified)	.	.	-3	.	.	.
Cn1cccc1C=NNC(=O)CSc1nc2ccccc2n1C	.	.	9	.	.	.
N#CCC(=O)Nc1ccc(C(=O)OCC(=O)NC(=O)NCc2ccco2)cc1	-2	-1	-2	.	-4	98*
C=CCn1c(C)csc1=Nc1ccc(C(C)=O)cc1	-7	7	1	10	-4	16
CCCn1c(N)c(C(=O)CSc2nnc(N)s2)c(=O)[nH]c1=O	0	-1	3	.	-4	0
CC1CCc2c(sc(N)c2C(N)=O)C1 (stereo unspecified)	8	50*	-27	29*	0	-23
Cc1c(NC(=S)NN=C/C=C/c2ccc([N+](=O)[O-])cc2)c(=O)n(-c2ccccc2)n1C	.	.	8	.	.	.
COC(=O)c1ccc(C=NOCC(=O)Nc2cc(F)ccc2F)cc1	.	.	0	.	.	.
COc1ccc(C(=O)n2cc(C(=O)c3cc(C)ccc3O)cn2)cc1	37*	-3	2	12	-9	98*
O=C(Nc1nnc(-c2ccccc2Cl)o1)c1cccnc1	0	-4	3	30*	-9	8
COC(=O)c1oc2c(c1C)C(=O)CC(C)(C)C2	-4	7	1	1	-7	-3
CON=CCC(=O)c1ccc(-c2ccccc2)cc1	.	.	5	.	.	.
CCC(c1ccc(O)c(O)c1)C(CC)c1ccc(O)c(O)c1 (stereo unspecified)	.	-1	3	.	-17	.
COc1ccc(N/N=C(\C#N)C(N)=O)cc1	-2	11	.	5	-5	98*
C/C(=N\Nc1ccc(Cl)cc1)c1ccncc1	4	5	.	0	3	99*
COC(=O)c1cccc(-n2c(CCC(=O)O)ccc2-c2cccs2)c1	2	26	3	-17	-6	36
NC(=O)/C(=C/c1ccco1)NC(=O)c1ccc(Br)o1	-2	-4	3	29*	-4	-14
C/C(=N\Nc1ccc(Cl)cc1)c1ccccn1	-2	3	.	-26	15	100*
O=C(COc1ccccc1)NC(=S)Nc1ccc(Br)cn1	1	.	1	-2	0	-2
